Compound activity as filed in PubChem BioAssay.
NCF1 inh: blocks human p47phox regulatory protein of NADPH oxidases; p47phox/p22phox peptide binding, fluorescence polarization, 2 h; 220,000 tested, 0.53% active; inhibition, % at 24.7 µM
Target sequence (P14598 whole entry, looked up): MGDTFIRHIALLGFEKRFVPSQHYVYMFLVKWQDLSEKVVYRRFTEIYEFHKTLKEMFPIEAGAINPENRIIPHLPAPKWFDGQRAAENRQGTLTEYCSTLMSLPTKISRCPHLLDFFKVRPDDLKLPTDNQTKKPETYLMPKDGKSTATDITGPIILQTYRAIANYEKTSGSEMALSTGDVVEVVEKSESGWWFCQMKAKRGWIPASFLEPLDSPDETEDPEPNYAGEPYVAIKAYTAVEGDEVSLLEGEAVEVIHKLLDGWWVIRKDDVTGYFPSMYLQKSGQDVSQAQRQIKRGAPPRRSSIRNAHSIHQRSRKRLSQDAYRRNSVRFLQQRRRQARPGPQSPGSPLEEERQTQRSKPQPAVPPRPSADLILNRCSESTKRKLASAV
EBV gp42 inh: inhibitors of Epstein-Barr virus glycoprotein 42; Q1HVG2; Fluorescence polarization binding assay, mP read-out; inhibition, % (tested at 21.74 µM); 220,000 tested, 0.42% active; AID 1085; in the data active = inhibition above about 50%
RBBP9 inhibitor: inhibitors of human serine hydrolase RBBP9; recombinant RBBP9, FP-Rh probe fluorescence polarization; inhibition, % at 7.94 µM; O75884; 220,000 tested, 0.2% active;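 active = inhibition above the campaign mean of all tested compounds plus 3 SD, cut at about 14% in these data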
Target sequence (O75884 whole entry, looked up): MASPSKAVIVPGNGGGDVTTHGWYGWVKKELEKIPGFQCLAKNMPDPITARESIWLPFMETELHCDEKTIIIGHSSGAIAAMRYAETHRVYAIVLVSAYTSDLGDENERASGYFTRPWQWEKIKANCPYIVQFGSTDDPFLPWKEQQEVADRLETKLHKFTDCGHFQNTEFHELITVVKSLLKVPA
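Test system: recombinant human RBBP9. Quantity: 2.5 µM RBBP9 dispensing solution, before mixing. Detection: FP readout at 525/598 nm. Reagent: Serine-hydrolase probe FP-Rh, 375 nM pre-mixing. Measure: % inhibition. Control set: DMSO-treated enzyme wells and wells lacking RBBP9. Buffer or medium: Tris-NaCl-Pluronic buffer, pH 8.0. Times: preincubation 30 min plus labeling 45 min at 25 °C.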
eIF4E 4G PPI: inhibitors of eIF4E and eIF4G interaction in translation initiation; P63073+Q04637; TR-FRET eIF4E-eIF4GI(517-606) binding, 2 h; 220,000 tested, 0.37% active; inhibition, % at 21.7 µM; AID 782
14-3-3 Bad inh: disrupts binding of bovine 14-3-3 zeta to phospho-Bad peptide; inhibition, % at 21.7 µM; 220,000 tested, 0.71% active; AID 781; P63103; TR-FRET 14-3-3zeta/Dy647-pBad peptide displacement, 1 h;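 active = inhibition above about 70%, limit read from the data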
WT yeast gro inh: growth inhibition of WT yeast, mitochondrial fusion screen | mitochondrial fusion phenotypic screen, WT strain | inhibition, % at 10 µM | 190,000 tested, 2.1% active; in the data active = inhibition above about 58%; tested in S. cerevisiae
Each line names hits and unclear results; the compound was inactive in the other large screens. Shown are actives, neighbours in structure and some others; about 3.7% of the full set was active somewhere.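 The calls were made as follows, unless noted: active = inhibition above about 30% (limit read from the data); inactive = the rest.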

CC(C)(C)N/N=C1\CC(c2ccccc2)Oc2ccccc21 (stereo not drawn)	WT yeast gro inh 62
N#CC(Sc1ccccn1)c1ccc(Cl)cc1 (stereo not drawn)	WT yeast gro inh 73
Cc1csc(NC(=O)CN2C(=O)c3ccccc3C2=O)c1C(N)=O	none (no result: WT yeast gro inh)
Cc1ccc(NC(=S)N/C(=N/S(=O)(=O)c2ccccc2)c2ccccc2)cc1	NCF1 inh 164
CCOC(=O)N1CCN(C(=O)c2cc3c(s2)-c2ccc(Cl)cc2S(=O)(=O)C3)CC1	none
CC(C)(C)c1ccc(C(CC(=O)O)NC(=O)c2ccccc2F)cc1 (stereo not drawn)	none
Cc1cccc(/C=N/Nc2ccc3ccccc3n2)c1	WT yeast gro inh 64
COc1ccc(-c2nc(C(N)=O)c3[nH]c(=O)n(-c4cccc(Cl)c4)c3n2)cc1OC	NCF1 inh 37 (no result: WT yeast gro inh)
C=CCC1(O)CC(c2ccco2)NC(c2ccco2)C1CCC (stereo not drawn)	14-3-3 Bad inh 79.4
Cc1ccc(NC(=O)NCC2CCN(Cc3cccc(Cl)c3)CC2)cc1Cl	WT yeast gro inh 82
COC(=O)c1cc(C(=O)OC)cc(N2C(=O)CC(NNC(=O)c3ccccc3Br)C2=O)c1 (stereo not drawn)	none (no result: WT yeast gro inh)
COc1ccc(CN2CCC(C(=O)N3CCCC(C)C3)CC2)cc1OC (stereo not drawn)	none
COc1cc(CN2CCC(C(=O)N3CCCC(C)C3)CC2)cc(Br)c1O (stereo not drawn)	14-3-3 Bad inh 79
O=C(c1cccs1)N1CCN(Cc2cccnc2)CC1	14-3-3 Bad inh 76 (no result: RBBP9 inhibitor)
O=C(c1cccnc1)N1CCN(CCCc2ccccc2)CC1	14-3-3 Bad inh 72
COc1ccc(-c2csc(Nc3ccc(C)cn3)n2)cc1	WT yeast gro inh 58.1
COc1cc(NC(=S)NCCc2ccc(S(N)(=O)=O)cc2)c(OC)cc1Cl	none
CC1(C)CC(=O)C(C2(O)C(=O)N(Cc3ccccc3)c3ccccc32)CO1 (stereo not drawn)	none
CCC(=O)Nc1nc2ccccc2n1CCN1CCOCC1	NCF1 inh 38
NNC(=S)Nc1ccc(C(F)(F)F)cc1Cl	none (no result: WT yeast gro inh)
c1ccc(Cn2nnnc2C(c2cccs2)N2CCSCC2)cc1 (stereo not drawn)	none
O=C(N/N=C1\C2CN3CCN(C2)CC1(c1ccccc1)C3)c1ccc(F)cc1	none
COc1ccc(CN(C)CC(=O)Nc2ccc(Cl)cc2F)c(OC)c1	none (no result: WT yeast gro inh)
Cc1ccc(N2C(=O)/C(=C\c3ccc(C(C)C)cc3)N=C2SC2CCOC2=O)cc1 (stereo not drawn)	none
Cc1ccccc1NC(=O)Cn1c(NCC(C)O)nc2ccccc21 (stereo not drawn)	none
Cc1nn2c(COc3ccc(NC(=O)C(C)C)cc3)nnc2c2ccccc12	14-3-3 Bad inh 84.5
N=C1C(c2nc(-c3ccc(Cl)cc3)cs2)=C(O)CN1NC(=O)c1ccc(O)cc1	14-3-3 Bad inh 77 (no result: WT yeast gro inh)
O=C(C(=S)N1CCOCC1)c1c[nH]c2ccccc12	none
CC(C)(C)OC(=O)NCCCC[C@H](NC(=O)c1nc[nH]c1C(=O)NC(c1ccccc1)c1ccccc1)C(=O)OC(C)(C)C	none (no result: NCF1 inh)
CC(C)(C)OC(=O)NCCc1nnc(SCc2ccc(Cl)cc2Cl)o1	none
CN1CCC=C(C(=O)N2c3ccccc3Sc3ccc(Cl)cc32)C1	none (no result: WT yeast gro inh)
COc1cc2c(cc1OC)-c1cc3ccc4c(c3c[n+]1CC2)OCO4	EBV gp42 inh 125.6, WT yeast gro inh 60.0
CCN(CC)S(=O)(=O)c1ccc(N2CCOCC2)c(NC(=O)C2CCCO2)c1 (stereo not drawn)	none (no result: WT yeast gro inh)
Cn1c(=O)c(/C=C/c2ccccc2)nc2ccccc21	none
Cc1cc(Cl)ccc1OCC(=O)Nc1nc(-c2cccs2)cs1	WT yeast gro inh 59.9
Cc1cccc(-n2ncc3c(N4CC(C)CC(C)C4)ncnc32)c1 (stereo not drawn)	WT yeast gro inh 78
COc1cc(/C=N/NC(=O)C(=O)NCc2ccco2)cc(Br)c1O	none (no result: WT yeast gro inh)
CCCc1nc2ccccc2c(C(=O)O)c1CC	none
O=C(c1cccs1)N1CCN(CCCc2ccccc2)CC1	14-3-3 Bad inh 72
O=C(NCC1CCCO1)C(c1cccs1)N(Cc1ccccc1Cl)C(=O)c1ccc(-c2ccccc2)[nH]1 (stereo not drawn)	none
CC(C)C1Cc2c(sc3[nH]c(=S)n(Cc4ccccc4)c(=O)c23)CO1 (stereo not drawn)	WT yeast gro inh 61
C/C(=N\NC(=O)c1ccc(NS(=O)(=O)c2cccs2)cc1)c1ccc(C(C)(C)C)cc1	none
Cc1nc(N2N=C3/C(=C/c4ccc(F)cc4)CCCC3C2c2ccc(F)cc2)sc1C(=O)N(C)C (stereo not drawn)	WT yeast gro inh 74
CCN(CC)CCOC(=O)c1ccc(NC(=O)C(C)NC(=O)C23CC4CC(CC(C4)C2)C3)cc1 (stereo not drawn)	none
O=C(Nc1ccc2oc(=O)ccc2c1)c1ccc(-c2cccc([N+](=O)[O-])c2)o1	14-3-3 Bad inh 92 (no result: WT yeast gro inh)
Cc1ccc(C2=NN(S(=O)(=O)c3ccccc3)C(c3ccccc3O)C2)cc1 (stereo not drawn)	WT yeast gro inh 84
O=C(Nn1c(C2CCCCC2)nc2ccccc2c1=O)c1ccc(Cl)c([N+](=O)[O-])c1	WT yeast gro inh 82
Cc1ccc(-n2nc(C)c(/C=N/n3c(C)n[nH]c3=S)c2Cl)cc1	none
Cc1ccccc1/C(N)=N/OC(=O)N1c2ccccc2Sc2ccccc21	WT yeast gro inh 83.1
C/C=C/c1ccc(OCCCn2cncn2)c(OC)c1	14-3-3 Bad inh 74.1
Nc1ccc2c(c1Cl)C(=O)c1ccc(N)c(Cl)c1C2=O	EBV gp42 inh 76 (no result: WT yeast gro inh)
CC(C)Oc1ccc(CCC(=O)NNC(=O)CCC(=O)O)cc1	none (no result: WT yeast gro inh)
COc1ccccc1CNc1cc(C)ccc1C	none
CCN(CC)S(=O)(=O)c1ccc(C(=O)OCC(=O)NCCN2C(=O)CSC2=O)cc1	none
CCCN(CCC)C(=O)CC(c1ccccc1)c1cc(Br)ccc1O (stereo not drawn)	WT yeast gro inh 76
Clc1nc2c(-c3ccccc3)nnn2c2ccccc12	none (no result: WT yeast gro inh)
CC(=O)c1sc(N/N=C\c2ccc(Br)cc2)nc1C	WT yeast gro inh 59.5
CC(Cl)C(=O)NNc1cccc(Cl)n1 (stereo not drawn)	WT yeast gro inh 58
CCN(CC)CCn1c(NCc2ccccn2)nc2ccccc21	14-3-3 Bad inh 77
Cc1ccc(-c2csc(C3=C(O)CN(NC(=O)c4ccc([N+](=O)[O-])cc4)C3=N)n2)cc1	none
Cc1cccc(-n2c(C)cc(C=C3C(=O)c4ccccc4C3=O)c2C)c1	none
CC(C)c1ccc(/C=c2\sc3nc(-c4ccncc4)nn3c2=O)cc1	none
CCN1/C(=C/C=C/c2oc3ccc4ccccc4c3[n+]2CC)Oc2ccc3ccccc3c21	EBV gp42 inh 162, 14-3-3 Bad inh 91
COc1ccc2cc3c(N)nn(C(=O)c4ccccc4[N+](=O)[O-])c3nc2c1	none
Cc1cc(NC(=O)COC(=O)C2CCC(=O)N2)c([N+](=O)[O-])cc1C (stereo not drawn)	none
Cc1c2ccccc2nc2c(F)c(NC(C)C)c(F)c(F)c12	EBV gp42 inh 167.8
Clc1cccc(NCc2nnc(SCc3ccc(Cl)cc3Cl)o2)c1	WT yeast gro inh 62.0
O=C(O)/C=C/C(=O)NCc1csc2ccccc12	none (no result: WT yeast gro inh)
